Results on 18 compounds are retold here after ChEMBL document CHEMBL1806397, “6-Aryl-3-pyrrolidinylpyridines as mGlu5 receptor negative allosteric modulators” (Bioorg Med Chem Lett, 2011).

One may read the pKa as the negative logarithm of the acid dissociation constant. The Papp is the rate of passage across a membrane or cell layer, normalised by area and donor concentration. One may read the logD as the decadic logarithm of the distribution of all forms, ionised or not, between an organic phase and buffer at a given pH. Read a low logD as lower lipophilicity.

Molecules are shown by their SMILES.

One series concerns Liver microsomes. The experiment in a line: Intrinsic clearance in human liver microsomes at 1 uM after 0.25 to 60 mins by LC-MS/MS analysis. The format is ADME, Microsome. Put shortly:
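Compound at 1 µM incubated at 37 °C with pooled human liver microsomes (0.5 mg/mL) in 0.1 M potassium phosphate pH 7.4 with an NADPH-regenerating system. Aliquots taken at 0.25, 5, 15, 30 and 60 min and quenched in acetonitrile. CLint calculated from T1/2, scaled by liver and microsomal protein factors.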
Background: Liver microsomes are vesicles of endoplasmic reticulum, rich in cytochrome P450 enzymes.

A short description of series [1]: Dissociation constant, pKa of the compound. The series is classed as physicochemical.
Series [2] can be described thus: Apparent permeability of the compound at pH 7.4 by PAMPA method. The format is ADME. Put shortly: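 Passive membrane permeability estimated by PAMPA; apparent permeability (P_APP) reported in cm/s.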
(The PAMPA barrier holds no transporters, so it reflects passive diffusion.)

The nature of series [3]: Distribution coefficient, log D of the compound at pH 7.4. The format is physicochemical. As to conditions: octanol/water.
A short description of series [4]: Drug level in Sprague-Dawley rat brain at 10 mg/kg, po after 1 hr. The format is ADME, organism-based. Also on record: dose 10 mg/kg, route oral. As to conditions: read-out: Drug uptake.
The nature of series [5]: Drug level in Sprague-Dawley rat plasma at 10 mg/kg, po after 1 hr. The series is classed as ADME, organism-based. Also on record: dose 10 mg/kg, route oral.
Series [6] in a line: Ratio of drug level in brain to plasma in Sprague-Dawley rat at 10 mg/kg, po after 1 hr. The format is ADME, organism-based. Also on record: dose 10 mg/kg, route oral. The conditions noted are these: read-out: BPR.
A further series concerns Plasma. The series can be described thus: Free drug level in Sprague-Dawley rat plasma at 10 mg/kg, po after 1 hr. The format is ADME, organism-based. On the set-up: dose 10 mg/kg, route oral. As to conditions: in vivo.
A short description of series [7]: Drug level in Sprague-Dawley rat cerebrospinal fluid at 10 mg/kg, po after 1 hr. The series is classed as ADME, organism-based. Also on record: dose 10 mg/kg, route oral. As to conditions: read-out: Drug uptake.

On to `Cc1cc(-c2cccc(Cl)c2)ncc1C1CC(F)CN1C(=O)c1cnccn1` (stereo unspecified), for which the CL with Liver microsomes is on record as 2.6 L/min.
With `O=C(c1cccs1)N1CCCC1c1ccc(-c2cccc(Cl)c2)nc1` (stereo unspecified), the CL in the series with Liver microsomes is given as 3 L/min. Also, in series [1], the pKa came to 3.6.
On to `O=C(c1nccs1)N1CCCC1c1ccc(-c2cccc(Cl)c2)nc1` (stereo unspecified), for which the CL in the series on Liver microsomes is listed as 3.8 L/min.
For `O=C(c1cncs1)N1CCCC1c1ccc(-c2cccc(Cl)c2)nc1` (stereo unspecified), the CL in the series on Liver microsomes amounted to 1.6 L/min. The compound also returned a pKa in [1] of 3.6.
For `Cc1cc(C(=O)N2CCCC2c2ccc(-c3cccc(Cl)c3)nc2)no1` (stereo unspecified), the pKa in [1] stood at 3.5.
On to `O=C(c1cnccn1)N1CCCC1c1ccc(-c2cccc(Cl)c2)nc1` (stereo unspecified), for which, in the series with Liver microsomes, the CL was 3.3 L/min. Moreover, the pKa in series [1] was 3.4.
In the series on Liver microsomes, `Cc1cc(-c2cccc(Cl)c2)ncc1C1CCCN1C(=O)c1cncs1` (stereo unspecified) gave a CL of 35 L/min. The pKa in series [1] stood at 4.2.
On to `Cc1cc(C(=O)N2CCCC2c2cnc(-c3cccc(Cl)c3)cc2C)no1` (stereo unspecified), for which the CL with Liver microsomes is 38 L/min. In addition, in series [1], the pKa came out at 4.2.
The corresponding values for `Cc1cc(-c2cccc(Cl)c2)ncc1C1CCCN1C(=O)c1cnccn1` (stereo unspecified) are 3.3 L/min and 4.1.
For the compound `Cc1cc(-c2cccc(Cl)c2)ncc1C1CCCN1C(=O)c1ccncn1` (stereo unspecified), in the series on Liver microsomes, the CL was 5.3 L/min.
Same read-out and setting: as for `Cc1cc(-c2cccc(Cl)c2)ncc1C1CCCN1C(=O)C1CCC1` (stereo unspecified), the figure is 5.3 L/min.
For `COc1cc(-c2cccc(Cl)c2)ncc1C1CCCN1C(=O)c1cncs1` (stereo unspecified), in the series on Liver microsomes, the CL was determined as 1.7 L/min. Also, the pKa in series [1] is 5.
For `O=C(C1CCC1)N1CCCC1c1cnc(-c2cccc(Cl)c2)cc1O` (stereo unspecified), the pKa in series [1] was 2.8.
Compound `Cc1cc(-c2cccc(Cl)c2)ncc1C1CC(O)CN1C(=O)c1nccs1` (stereo unspecified) had a CL in the series on Liver microsomes of 0.9 L/min.
On the same count and under the same terms, to `Cc1cc(-c2cccc(Cl)c2)ncc1C1CC(O)CN1C(=O)c1cnccn1` (stereo unspecified) belongs 1.6 L/min; to `Cc1cc(-c2cccc(Cl)c2)ncc1C1CC(F)CN1C(=O)c1cncs1` (stereo unspecified), 7.1 L/min.
In the case of `Cc1cc(-c2cccc(Cl)c2)ncc1[C@H]1CCCN1C(=O)c1nccs1`, the apparent permeability coefficient (Papp) in series [2] was 15 ×10⁻⁶ cm/s. The same compound gave a logD in series [3] of 4.3. Moreover, the concentration at 1 h was 133 nM in series [4], 162 nM in series [5] and 3 nM in series [7]. For the same compound, the Kp at 1 h in series [6] was 0.8. Further, the “Cp(f)” value with Plasma worked out at 1 nM.
With `Cc1cc(-c2cccc(Cl)c2)ncc1C1CCCN1C(=O)c1nccs1` (racemic), the CL in the series on Liver microsomes is on record as 5.2 L/min.
